Data: ChEMBL document CHEMBL4002622, “A tetramic acid derivative with protein tyrosine phosphatase 1B inhibitory activity and a new nortriterpene glycoside from the Indonesian marine sponge Petrosia sp” (Bioorg Med Chem Lett, 2017)
Activity calls are given as the source filed them. No cut-off for these calls is given here.

How the values were obtained:
[1] = test system: Huh-7; assay: Cytotoxicity against human HuH7 cells assessed as decrease in cell viability after 72 hrs by WST1 assay; format: functional, cell-based
Method in brief: (§1)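 Seeded 1×10^4 cells per well, cultured overnight, then exposed to compound for 72 h; controls got 0.1% EtOH. Medium with WST-1 (0.5 mM WST-1, 0.02 mM 1-PMS) added, 60 min at 37 °C, absorbance 438 nm (reference 620 nm). Viability = treated absorbance/control absorbance × 100 (%).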

[2] = biological target: T1, Tyrosine-protein phosphatase non-receptor type 1 (Homo sapiens) (UniProt P18031); assay: Inhibition of PTP1B (unknown origin) at 15.2 to 16 uM using pNPP as substrate preincubated for 10 mins followed by substrate addition measured after 30 mins
T1 sequence (whole entry): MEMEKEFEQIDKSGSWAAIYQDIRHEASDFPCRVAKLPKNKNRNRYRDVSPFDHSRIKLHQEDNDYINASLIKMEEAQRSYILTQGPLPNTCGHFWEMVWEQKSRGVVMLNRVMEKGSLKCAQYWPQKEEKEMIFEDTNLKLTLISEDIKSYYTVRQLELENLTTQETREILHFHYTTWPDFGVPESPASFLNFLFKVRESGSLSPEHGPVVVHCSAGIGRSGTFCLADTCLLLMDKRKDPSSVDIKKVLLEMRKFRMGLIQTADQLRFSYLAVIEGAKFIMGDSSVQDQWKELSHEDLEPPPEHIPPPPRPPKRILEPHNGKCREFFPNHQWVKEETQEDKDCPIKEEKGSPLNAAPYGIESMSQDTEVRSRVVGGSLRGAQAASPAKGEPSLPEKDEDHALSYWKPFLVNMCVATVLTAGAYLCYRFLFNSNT
Method in brief: (§2)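 Enzyme (0.5 μg/mL stock) in 50 mM citrate pH 6.0, 0.1 M NaCl, 1 mM DTT, 1 mM EDTA; sample added in CH3OH, preincubated 10 min at 37 °C. pNPP (4.0 mM stock) started reaction, 30 min at 37 °C, stopped with 10 M NaOH; p-nitrophenol read at 405 nm. Inhibition (%) = [1 − (sample − blank)/(control − blank)] × 100; oleanolic acid positive control.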

[3] = test system: A549; assay: Cytotoxicity against human A549 cells assessed as decrease in cell viability after 72 hrs by WST1 assay; format: functional, cell-based; method in brief: as §1
[4] = biological target: T2, Tyrosine-protein phosphatase non-receptor type 1 (Homo sapiens, UniProt P18031); assay: Inhibition of PTP1B (unknown origin) using pNPP as substrate preincubated for 10 mins followed by substrate addition measured after 30 mins; method in brief: as §2
T2 sequence (P18031 whole entry): T1 sequence (whole entry)

Compound | inhibition [2] | IC50 [4] | Activity [1] | Activity [3]
CC(=O)N[C@H]1[C@H](O[C@@H]2CO[C@@H](O[C@H]3CC[C@]4(C)C5=C(CC[C@H]4C3(C)C)[C@@H]3CC[C@H]([C@H](C)CC(=O)CC(C)(C)O)[C@@]3(C)CC5)[C@H](O[C@@H]3O[C@H](CO[C@@H]4O[C@H](CO)[C@@H](O)[C@H](O)[C@H]4O[C@@H]4O[C@H](CO)[C@@H](O)[C@H](O)[C@H]4O)[C@@H](O)[C@H](O)[C@H]3NC(C)=O)[C@H]2O)O[C@H](CO)[C@H](O)[C@@H]1O | inactive |  | inactive | inactive
CCCCCCCC(C)CCC/C(O)=C1\C(=O)C(C)N(C)C1=O (stereo not drawn) [MELOPHLIN C] |  | 14.6 µM |  | 
CC(=O)N[C@H]1[C@H](O[C@@H]2CO[C@@H](O[C@H]3CC[C@@]4(C)[C@@H](CCC5=C6[C@@H](O)C[C@H]([C@H](C)CC(=O)C=C(C)C)[C@@]6(C)CC[C@@]54O)C3(C)C)[C@H](O[C@@H]3O[C@H](CO[C@@H]4O[C@H](CO)[C@@H](O)[C@H](O)[C@H]4O[C@@H]4O[C@H](CO)[C@@H](O)[C@H](O)[C@H]4O)[C@@H](O)[C@H](O)[C@H]3NC(C)=O)[C@H]2O)O[C@H](CO)[C@H](O)[C@@H]1O | inactive |  | inactive | inactive

Further lines, with some results ahead:

inhibition [2] | IC50 [4] | Compound | Activity [1] | Activity [3]
inactive |  | CC(=O)N[C@H]1[C@H](O[C@@H]2CO[C@@H](O[C@H]3CC[C@]4(C)C5=C(CC[C@H]4C3(C)C)[C@@H]3CC[C@H]([C@H](C)CC(=O)C=C(C)C)[C@@]3(C)CC5)[C@H](O[C@@H]3O[C@H](CO[C@@H]4O[C@H](CO)[C@@H](O)[C@H](O)[C@H]4O[C@@H]4O[C@H](CO)[C@@H](O)[C@H](O)[C@H]4O)[C@@H](O)[C@H](O)[C@H]3NC(C)=O)[C@H]2O)O[C@H](CO)[C@H](O)[C@@H]1O | inactive | inactive
inactive |  | CC(=O)C[C@@H](C)[C@H]1CC[C@H]2C3=C(CC[C@]12C)[C@@]1(C)CC[C@H](O[C@@H]2OC[C@@H](O[C@@H]4O[C@H](CO)[C@H](O)[C@H](O)[C@H]4NC(C)=O)[C@H](O)[C@H]2O[C@@H]2O[C@H](CO[C@@H]4O[C@H](CO)[C@@H](O)[C@H](O)[C@H]4O[C@@H]4O[C@H](CO)[C@@H](O)[C@H](O)[C@H]4O)[C@@H](O)[C@H](O)[C@H]2NC(C)=O)C(C)(C)[C@@H]1CC3 | inactive | inactive
